Reference: PMC3549054 (Biochemistry, 2012)
Entries after “also recorded” stand apart in the source; their conditions may differ. Where two headings read alike, the source gives them in different places.

Legend:
rabbit GAPDH = rabbit GAPDH (Oryctolagus cuniculus, UniProt P46406); test: UV-visible binding of protoporphyrin IX analogs to rabbit GAPDH
CBS = conditions: ref [44]; cited from earlier work
[1] = biological target: Fe(II)-GAPDH (ferrous rGAPDH-heme) (Oryctolagus cuniculus, UniProt P46406); test: Stopped-flow kinetics of CO binding to Fe; parameters: species or system rabbit
Chain of Fe(II)-GAPDH (ferrous rGAPDH-heme) (P46406 2-333): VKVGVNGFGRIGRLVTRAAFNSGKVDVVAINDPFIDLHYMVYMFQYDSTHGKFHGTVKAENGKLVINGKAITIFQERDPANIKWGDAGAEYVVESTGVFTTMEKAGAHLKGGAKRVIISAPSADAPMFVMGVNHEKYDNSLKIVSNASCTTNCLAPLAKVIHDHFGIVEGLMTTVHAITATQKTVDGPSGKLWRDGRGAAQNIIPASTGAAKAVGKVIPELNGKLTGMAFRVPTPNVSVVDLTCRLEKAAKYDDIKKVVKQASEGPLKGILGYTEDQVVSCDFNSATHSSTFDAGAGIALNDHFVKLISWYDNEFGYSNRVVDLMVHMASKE

Ferric rGAPDH-heme = Ferric rGAPDH-heme (Oryctolagus cuniculus, UniProt P46406); assay type: binding, rabbit
Chain of Ferric rGAPDH-heme (P46406 2-333): as above

rGAPDH [2] = biological target: T1, rGAPDH (Oryctolagus cuniculus, UniProt P46406); test: Binding of pre-reduced heme to rGAPDH; parameters: species or system rabbit; conditions: after 10 min
T1 sequence (P46406 2-333 limits assumed): as the sequence (P46406 2-333) above

rGAPDH [3] = biological target: T1, rGAPDH; test: Kinetics of heme transfer from GAPDH to apo-myoglobin, koff; assay type: binding, rabbit
[4] = Redox potentiometry of rGAPDH-heme; assay type: physicochemical; conditions: titration of ferric complex with dithionite
rGAPDH [5] = biological target: T1, rGAPDH; test: Ethoxylation of His residues with DEPC, then heme binding by UV-vis; assay type: biochemical, rabbit; conditions: 15 mM DEPC, 2 h on ice
In short: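 Recombinant rabbit GAPDH (N-His6, E. coli BL21(DE3), Ni-NTA purified), 100 µM apo or preformed with 20 µM heme, treated with 15 mM DEPC on ice in 40 mM EPPS pH 7.6, 150 mM NaCl, 10% glycerol. Excess DEPC removed by three buffer exchanges on 10 kDa spin columns. Protein diluted to ~40 µM; UV-vis spectra taken before and after adding 8 µM fresh hemin.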

hGAPDH = hGAPDH (Homo sapiens, UniProt P04406); test: GAPDH dehydrogenase activity assay; assay type: biochemical; conditions: data not shown
Chain of hGAPDH (P04406 2-335 limits assumed): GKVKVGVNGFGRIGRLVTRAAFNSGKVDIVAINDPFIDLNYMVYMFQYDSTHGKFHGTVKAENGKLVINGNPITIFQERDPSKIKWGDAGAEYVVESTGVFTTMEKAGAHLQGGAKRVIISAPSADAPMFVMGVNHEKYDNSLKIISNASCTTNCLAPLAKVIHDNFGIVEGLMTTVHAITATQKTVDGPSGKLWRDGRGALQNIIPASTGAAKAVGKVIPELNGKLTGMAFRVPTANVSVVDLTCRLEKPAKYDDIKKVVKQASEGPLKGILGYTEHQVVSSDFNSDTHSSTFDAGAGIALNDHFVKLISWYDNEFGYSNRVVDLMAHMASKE
In short: (§1)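 NADH formation was followed at 340 nm (ε340 = 6.22 mM−1cm−1) in 40 mM triethanolamine, 50 mM Na2HPO4, 0.2 mM EDTA, pH 8.9, with 2 mM NAD and 2 mM D-glyceraldehyde 3-phosphate. Reactions were started with ~1 µg enzyme. The rabbit enzyme was N-His6, Ni-NTA purified; the human enzyme was a GST fusion cleaved with thrombin. Both were expressed in E. coli.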

Rv0203 = conditions: ref [85], cited from earlier work
[6] = biological target: Nuclear hormone receptor, Rev-erb β; conditions: read-out: Kd (direct), ref [14], cited from earlier work
rGAPDH [7] = biological target: T1, rGAPDH; test: Spectrophotometric titration of GAPDH with hemin; assay type: binding, rabbit
HTP (PhuT) = conditions: ref [21], cited from earlier work
pa-HO = conditions: ref [57], cited from earlier work
BSA = conditions: cited from earlier work
PhuS = conditions: ref [57]; cited from earlier work
Sperm whale Mb = conditions: ref [56]; cited from earlier work
HasAp = conditions: ref [34], cited from earlier work
Apo-DHR51-LBD = conditions: read-out: Kd (direct); ref [81]; cited from earlier work
rGAPDH [8] = biological target: T1, rGAPDH; test: GAPDH dehydrogenase activity assay; assay type: biochemical, rabbit; conditions: data not shown
In short: as §1

rGAPDH [9] = biological target: T1, rGAPDH; test: Stopped-flow kinetics of heme binding to GAPDH, kon; parameters: species or system rabbit; conditions: ferric heme, 10 °C
In short: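 N-terminally His6-tagged rabbit GAPDH, expressed in E. coli BL21(DE3) and Ni-NTA purified. Freshly prepared hemin (5 µM) was mixed by stopped-flow at 10 °C with rGAPDH at 10–80 µM in 100 mM EPPS pH 7.6, 150 mM NaCl and 10% glycerol. Traces were collected on a diode array detector, and kobs was obtained from single-exponential fits.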

HtsA = conditions: ref [83], cited from earlier work
CcmE = conditions: ref [82], cited from earlier work
nitrobindin = conditions: ref [68]; cited from earlier work
[10] = biological target: HRI (heme regulated inhibitor), eIF2α; conditions: ref [60], cited from earlier work
Shp = conditions: ref [84], cited from earlier work
[11] = pH 7.4 (Tris, 100 mM, 10% glycerol), room temperature
[12] = CO-saturated buffer (1 mM final concentration), 10 °C
[13] = fit of Equation 2 to fast phase

Chain of rabbit GAPDH (P46406 2-333 limits assumed): as the sequence (P46406 2-333) above

## Zn(II)-protoporph IX
Rabbit GAPDH; pH 7.4
  Binding to GAPDH (Comments): LS, partial binding, red-shift

## C=Cc1c(C)c2cc3[nH]c(cc4nc(cc5nc(cc1[nH]2)C(C)=C5CCC(=O)[O-])C(CCC(=O)[O-])=C4C)c(C)c3C=C.[Co+2] [Co(III)-protoporph IX, Co(III)-protoporphyrin IX]
Rabbit GAPDH; [11]
  Binding to GAPDH (Comments): LS, red-shift
Rabbit GAPDH; pH 7.4 (Tris, 100 mM, 10% glycerol), room temperature, listed as Co(III)-protoporphyrin IX
  Binding to GAPDH (Comments): bound

## [C-]#[O+] [CO, carbon monoxide]
CBS
  rebinding rate ratio for displacement of Cys^52 by CO: 106 µM
[1]
  kobs, 6-coord, 420 nm: 1.2 s⁻¹
[1]; [12]
  kobs1 (fast phase) of CO binding: 1.5 s⁻¹
  kobs2 (slow phase) of CO binding: 0.068 s⁻¹
[1]; [CO]>0.2 mM
  rate of distal ligand displacement by CO: 1.75 s⁻¹
[1]; [13]
  axial ligand dissociation rate constant k−Y: ~ 2 s^−1
  ligand rebinding rate ratio kY/k'CO: ~ 0.1 mM
[1]; saturating [CO], [rGAPDHtetramer]/[heme] < 1:1
  kobs 5-coord, 410 nm: 4.3 s⁻¹

## Fe(III)-deuteroporph IX
Rabbit GAPDH; pH 7.4
  Binding to GAPDH (Comments): LS, red-shift

## N#C[S-].[Na+] [thiocyanate]
Ferric rGAPDH-heme
  binding to ferric rGAPDH-heme (spectral shift): did not bind

## C=CC1=C(C)c2cc3[nH]c(cc4nc(cc5[nH]c(cc1n2)c(C)c5CCC(=O)O)C(CCC(=O)O)=C4C)c(C)c3C=C [Protoporph IX, Protoporphyrin IX]
Rabbit GAPDH; [11]
  Binding to GAPDH (Comments): No binding

## C=CC1=C(C)c2cc3[n-]c(cc4[n-]c(cc5nc(cc1n2)C(C)=C5C=C)c(C)c4CCC(=O)O)c(CCC(=O)O)c3C.[Fe+2] [ferrous heme]
rGAPDH [2]
  fraction of total available reduced heme forming a complex with rGAPDH: 18%
rGAPDH [3]; ferrous heme, 25 °C, anaerobic, single exponential
  koff of ferrous (reduced) heme: 0.0042 s⁻¹

## Fe(III)-mesoporph IX
Rabbit GAPDH; pH 7.4
  Binding to GAPDH (Comments): LS, red-shift

## GAPDH-heme: pre-formed complex of rabbit GAPDH with heme
[4]
  midpoint potential, reductive titration: −153 ± 4 mV

## [N-]=[N+]=[N-] [azide]
Ferric rGAPDH-heme
  binding to ferric rGAPDH-heme / displacement of distal ligand (as summarised): unable to bind; also recorded: not displaced

## c1c[nH]cn1 [imidazole]
Ferric rGAPDH-heme
  binding to ferric rGAPDH-heme (spectral shift): did not bind
  binding to ferric rGAPDH-heme / displacement of distal ligand (as summarised): unable to bind

## CCOC(=O)OC(=O)OCC [DEPC, diethylpyrocarbonate]
rGAPDH [5]
  effect of DEPC on preformed rGAPDH-heme spectral properties: did not alter; also recorded: had no effect; also recorded: does not alter
  effect of DEPC treatment of heme-free rGAPDH on heme binding: abolished the protein’s ability to bind heme; also recorded: hampered heme binding completely; also recorded: unable to bind heme

## C=CC1=C(C)c2cc3[n-]c(cc4[n-]c(cc5nc(cc1n2)C(C)=C5C=C)c(C)c4CCC(=O)O)c(CCC(=O)O)c3C.[Cl-].[Fe+3] [hemin, Fe(III)-protoporphyrin IX]
hGAPDH
  effect of heme binding on dehydrogenase activity: does not affect
Rv0203; read-out: Kd (koff/kon)
  Kd: 0.00062 µM
Rv0203
  koff: 0.082 s⁻¹
  kon: 1.3e+08 M⁻¹ s⁻¹
[6]; Rev-erb β (oxidized)
  Kd: 0.117 µM
[6]; Rev-erb β (reduced)
  Kd: 0.023 µM
rGAPDH [7]; read-out: Kd (direct), Wild type rGAPDH
  Kd: 0.024 µM
rGAPDH [7]; read-out: dissociation constant (Kd), direct titration, 10 µM rGAPDH, hemin 0–35 µM, 100 mM Tris pH 7.4, 10% glycerol
  Kd: 0.024 µM
HTP (PhuT); read-out: Kd (direct)
  Kd: 1200 µM
HTP (PhuT)
  koff: 0.00038 s⁻¹
pa-HO; read-out: Kd (koff/kon)
  Kd: 0.6 µM
pa-HO
  koff: 0.066 s⁻¹
  kon: 110000 M⁻¹ s⁻¹
BSA; BSA-heme, ref [65]
  heme dissociation rate: 10^−2 s^−1
BSA; read-out: Kd (koff/kon), ref [56]
  Kd: 0.00022 µM
BSA; ref [56]
  koff: 0.011 s⁻¹
  kon: 5e+07 M⁻¹ s⁻¹
PhuS
  koff: 0.036 s⁻¹
  kon: 180000 M⁻¹ s⁻¹
Sperm whale Mb
  koff: 8.4e-07 s⁻¹
  kon: 7.6e+07 M⁻¹ s⁻¹
HasAp; read-out: Kd (koff/kon)
  Kd: 35 µM
HasAp
  kon: 1.6e+07 M⁻¹ s⁻¹
Apo-DHR51-LBD
  Kd: 0.43 µM
rGAPDH [8]
  effect of heme binding on dehydrogenase activity: does not affect
rGAPDH [9]
  kon: 17800 M⁻¹ s⁻¹
HtsA; read-out: Kd (koff/kon)
  Kd: 8 µM
HtsA
  kon: 8e+07 M⁻¹ s⁻¹
CcmE; read-out: Kd (direct) (M), high affinity
  Kd: 2e-07 M
CcmE; read-out: Kd (direct) (M), low affinity
  Kd: 1e-05 M
nitrobindin
  heme loss rate: 3.6e-05 s⁻¹
[10]; read-out: Kd (koff/kon)
  Kd: 0.00014 µM
[10]
  koff: 0.0015 s⁻¹
  kon: 1.1e+07 M⁻¹ s⁻¹
Rabbit GAPDH; [11]
  Binding to GAPDH (Comments): LS, red-shift
rGAPDH [3]; ferric heme, 10 °C, bi-exponential fit
  koff1 (fast phase): 0.007 s⁻¹
rGAPDH [3]; read-out: Kd (koff/kon) (M), from fast koff, Wild type rGAPDH
  Kd: 3.9e-07 M
rGAPDH [3]; read-out: Kd (koff/kon) (M), from slow koff, Wild type rGAPDH
  Kd: 1.9e-08 M
rGAPDH [3]; read-out: approximate affinities from koff/kon, ferric heme, 10 °C
  Kd: 1.9e-08 to 3.9e-07 M
Shp; read-out: Kd (koff/kon)
  Kd: 22 µM
Shp
  kon: 1.6e+06 M⁻¹ s⁻¹

## Fe(III)-2,4-diacetyldeuteroporph IX
Rabbit GAPDH; pH 7.4
  Binding to GAPDH (Comments): LS, partial binding, red-shift
